Active and inactive are the calls of the source. No cut-off for these calls is given here.
Columns and labels:
HEK293 [1] = experiment: Cytotoxicity against HEK293 cells assessed as cell death at 25 to 50 uM measured for 1 hr; format: cell-based; conditions: human, hek293, 1 h
[2] = molecular target: T1, Transient receptor potential cation channel subfamily M member 2 (Homo sapiens, UniProt O94759); experiment: Inhibition of human FLAG-tagged TRPM2 expressed in HEK293 cells assessed as reduction in ADPR-induced intracellular calcium flux at 5 uM measured within 60 mins by whole cell patch clamp electrophysiology method; format: cell-based
T1 sequence (O94759 whole entry): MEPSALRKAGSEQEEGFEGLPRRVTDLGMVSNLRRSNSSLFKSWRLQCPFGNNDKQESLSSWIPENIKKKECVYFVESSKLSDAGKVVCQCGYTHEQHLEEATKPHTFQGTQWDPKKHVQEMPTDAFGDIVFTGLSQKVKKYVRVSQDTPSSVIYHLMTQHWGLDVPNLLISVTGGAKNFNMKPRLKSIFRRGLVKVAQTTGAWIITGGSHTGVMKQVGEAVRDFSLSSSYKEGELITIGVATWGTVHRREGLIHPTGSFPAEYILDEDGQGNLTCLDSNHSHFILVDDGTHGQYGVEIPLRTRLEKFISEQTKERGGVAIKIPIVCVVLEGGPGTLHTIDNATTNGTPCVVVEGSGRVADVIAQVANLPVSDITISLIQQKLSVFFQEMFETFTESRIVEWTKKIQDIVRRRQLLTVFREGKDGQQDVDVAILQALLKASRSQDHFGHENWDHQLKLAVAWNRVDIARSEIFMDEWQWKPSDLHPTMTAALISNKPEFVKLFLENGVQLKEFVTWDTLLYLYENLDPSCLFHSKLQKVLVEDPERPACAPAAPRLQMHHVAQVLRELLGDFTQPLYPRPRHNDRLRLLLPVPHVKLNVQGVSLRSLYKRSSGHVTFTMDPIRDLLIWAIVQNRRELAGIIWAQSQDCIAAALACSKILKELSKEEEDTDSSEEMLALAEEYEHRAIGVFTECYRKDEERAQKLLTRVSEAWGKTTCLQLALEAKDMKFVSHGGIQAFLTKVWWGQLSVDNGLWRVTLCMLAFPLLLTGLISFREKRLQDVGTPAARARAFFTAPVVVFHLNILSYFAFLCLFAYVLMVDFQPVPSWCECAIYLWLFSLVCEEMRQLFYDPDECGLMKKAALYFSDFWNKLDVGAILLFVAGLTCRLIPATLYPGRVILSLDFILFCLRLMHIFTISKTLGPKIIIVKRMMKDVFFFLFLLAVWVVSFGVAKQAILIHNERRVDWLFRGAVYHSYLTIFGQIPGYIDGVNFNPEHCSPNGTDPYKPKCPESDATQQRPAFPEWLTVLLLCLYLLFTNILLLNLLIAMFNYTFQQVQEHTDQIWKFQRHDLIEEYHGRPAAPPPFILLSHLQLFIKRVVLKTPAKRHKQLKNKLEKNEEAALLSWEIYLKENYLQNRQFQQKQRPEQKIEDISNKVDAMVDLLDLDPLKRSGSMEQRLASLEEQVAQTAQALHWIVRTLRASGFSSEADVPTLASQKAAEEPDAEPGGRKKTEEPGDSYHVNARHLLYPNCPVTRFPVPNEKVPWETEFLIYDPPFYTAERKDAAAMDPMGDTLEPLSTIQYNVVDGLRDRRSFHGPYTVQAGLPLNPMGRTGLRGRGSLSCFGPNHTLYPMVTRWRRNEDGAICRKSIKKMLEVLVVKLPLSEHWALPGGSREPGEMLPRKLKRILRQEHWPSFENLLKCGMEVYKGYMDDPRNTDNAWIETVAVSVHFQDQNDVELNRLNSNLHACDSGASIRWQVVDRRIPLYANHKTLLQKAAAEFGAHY
Outline: (§1)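 TRPM2-HEK293 cells incubated with the sPLA2 inhibitors in standard external Ringer's. Whole-cell currents were recorded within the first 60 min using K-glutamate pipette with 100 μM ADPR. Current at −80 mV was normalized to same-day controls, n = 3–17.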

[3] = molecular target: T1, Transient receptor potential cation channel subfamily M member 2; experiment: Inhibition of human FLAG-tagged TRPM2 expressed in HEK293 cells assessed as reduction in ADPR-induced intracellular calcium flux at 20 uM measured within 60 mins by whole cell patch clamp electrophysiology method; format: cell-based
Outline: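 Tetracycline-induced HEK293 cells stably carrying FLAG-human TRPM2 were incubated with inhibitor in standard external Ringer's (pH 7.2). Whole-cell recordings were made during the first 60 min at 21–25 °C. Pipette: K-glutamate with unbuffered Ca2+ plus 100 μM ADPR. Ramps ran −100 to +100 mV over 50 ms at 0.5 Hz. Current was taken at −80 mV as % of same-day controls (n = 3–17).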

[4] = molecular target: T1, Transient receptor potential cation channel subfamily M member 2; experiment: Inhibition of human FLAG-tagged TRPM2 expressed in HEK293 cells assessed as reduction in H2O2-induced intracellular calcium flux pretreated for 30 secs followed by H2O2 addition measured for 120 secs by […]; format: cell-based
[5] = molecular target: T1, Transient receptor potential cation channel subfamily M member 2; experiment: Inhibition of human TRPM2 expressed in HEK293 cells assessed as reduction in ADPR-induced intracellular calcium flux at 0 mV holding potential by whole cell patch clamp electrophysiology method; format: cell-based
Outline: (§2)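 Human FLAG-TRPM2 in HEK293 cells, induced with tetracycline for 6–9 h and incubated 30–60 min in external Ringer's (0.1–2 μM) before patching. Pipette was K-glutamate, Ca2+ buffered to 300 nM, with 100 μM ADPR. Ramps ran −100 to +100 mV from a 0 mV holding potential, 0.5 Hz.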

[6] = molecular target: T1, Transient receptor potential cation channel subfamily M member 2; experiment: Inhibition of human FLAG-tagged TRPM2 expressed in HEK293 cells assessed as reduction in ADPR-induced intracellular calcium flux at 200 to 2000 nM measured after 60 mins by whole cell patch clamp electrophysiology method; format: cell-based
Outline: (§3)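 HEK293 cells stably carrying tetracycline-inducible FLAG-human TRPM2, induced 6–9 h, preincubated 30–60 min with compound in external Ringer's, 21–25 °C. Whole-cell patch clamp used K-glutamate pipette solution with 100 μM ADPR and Ca2+ buffered to 300 nM. Ramps from −100 to +100 mV over 50 ms at 0.5 Hz.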

HEK293 [7] = experiment: Cytotoxicity against HEK293 cells assessed as granule formation at 2 uM; format: cell-based; conditions: human, hek293, 2 µM
HEK293 [8] = experiment: Cytotoxicity against HEK293 cells assessed as cell blebbing at 2 uM; format: cell-based; conditions: human, hek293, 2 µM
HEK293 [9] = experiment: Cytotoxicity against HEK293 cells assessed as cell rounding at 2 uM; format: cell-based; conditions: human, hek293, 2 µM
HEK293 [10] = experiment: Cytotoxicity against HEK293 cells assessed as effect on cell viability at 2 uM; format: cell-based; conditions: human, hek293, 2 µM
[11] = molecular target: T1, Transient receptor potential cation channel subfamily M member 2; conditions: HEK293, 100 nM
[12] = molecular target: T1, Transient receptor potential cation channel subfamily M member 2; experiment: Inhibition of human FLAG-tagged TRPM2 expressed in HEK293 cells assessed as reduction in ADPR-induced intracellular calcium flux at 1 uM measured within 60 mins by whole cell patch clamp electrophysiology method; format: cell-based; outline: as §1
HEK293 [13] = experiment: Cytotoxicity against HEK293 cells assessed as cell death at 5 to 10 uM measured for 1 hr; format: cell-based; conditions: human, hek293, 1 h
Phospholipase A2 = molecular target: T2, Phospholipase A2 (Apis mellifera, UniProt P00630); experiment: Inhibition of bee venom PLA2
T2 sequence (P00630 whole entry): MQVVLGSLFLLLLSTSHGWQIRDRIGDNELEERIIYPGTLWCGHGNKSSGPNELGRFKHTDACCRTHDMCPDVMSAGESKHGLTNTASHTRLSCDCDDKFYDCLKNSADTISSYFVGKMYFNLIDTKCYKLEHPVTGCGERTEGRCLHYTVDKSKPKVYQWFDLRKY

[14] = molecular target: Transient receptor potential cation channel subfamily M member 7 (Mus musculus, UniProt Q923J1); experiment: Inhibition of mouse FLAG-tagged TRPM7 expressed in HEK293 cells assessed as reduction in BAPTA-induced intracellular calcium flux after 15 to 60 mins by whole cell patch clamp electrophysiology method; format: cell-based
Outline: (§4)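 Mouse FLAG-TRPM7 in HEK293 cells, induced with tetracycline for 19–22 h and incubated with 100 nM–2 μM compound in culture medium from 15 min (maximum 60 min) before patching. Pipette was K-glutamate with 10 mM K-BAPTA. Ramps ran −100 to +100 mV, 0.5 Hz. Current at +80 mV and 200 s was normalized, and IC50 came from a fit.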

[15] = molecular target: T1, Transient receptor potential cation channel subfamily M member 2; experiment: Inhibition of human FLAG-tagged TRPM2 expressed in HEK293 cells assessed as reduction in ADPR-induced intracellular calcium flux after 30 to 60 mins by whole cell patch clamp electrophysiology method; format: cell-based; outline: as §2
[16] = molecular target: Transient receptor potential cation channel subfamily M member 7 (Mus musculus) (UniProt Q923J1); experiment: Inhibition of mouse FLAG-tagged TRPM7 expressed in HEK293 cells assessed as reduction in BAPTA-induced intracellular calcium flux at 0.1 to 2 uM by whole cell patch clamp electrophysiology method; format: cell-based; conditions: TDE = time-dependent effect; outline: as §4
[17] = Inhibition of recombinant human sPLA2 using [1-14C]oleate-labelled autoclaved Escherichia coli as substrate measured after 15 mins
[18] = molecular target: Transient receptor potential cation channel subfamily M member 2 (Rattus norvegicus, UniProt E9PTA2); experiment: Inhibition of TRPM2 in rat INS-1 cells assessed as reduction in ADPR-induced intracellular calcium flux measured after 60 mins by whole cell patch clamp electrophysiology method; format: cell-based
Sequence of Transient receptor potential cation channel subfamily M member 2 (Rattus norvegicus, UniProt E9PTA2) (E9PTA2 whole entry): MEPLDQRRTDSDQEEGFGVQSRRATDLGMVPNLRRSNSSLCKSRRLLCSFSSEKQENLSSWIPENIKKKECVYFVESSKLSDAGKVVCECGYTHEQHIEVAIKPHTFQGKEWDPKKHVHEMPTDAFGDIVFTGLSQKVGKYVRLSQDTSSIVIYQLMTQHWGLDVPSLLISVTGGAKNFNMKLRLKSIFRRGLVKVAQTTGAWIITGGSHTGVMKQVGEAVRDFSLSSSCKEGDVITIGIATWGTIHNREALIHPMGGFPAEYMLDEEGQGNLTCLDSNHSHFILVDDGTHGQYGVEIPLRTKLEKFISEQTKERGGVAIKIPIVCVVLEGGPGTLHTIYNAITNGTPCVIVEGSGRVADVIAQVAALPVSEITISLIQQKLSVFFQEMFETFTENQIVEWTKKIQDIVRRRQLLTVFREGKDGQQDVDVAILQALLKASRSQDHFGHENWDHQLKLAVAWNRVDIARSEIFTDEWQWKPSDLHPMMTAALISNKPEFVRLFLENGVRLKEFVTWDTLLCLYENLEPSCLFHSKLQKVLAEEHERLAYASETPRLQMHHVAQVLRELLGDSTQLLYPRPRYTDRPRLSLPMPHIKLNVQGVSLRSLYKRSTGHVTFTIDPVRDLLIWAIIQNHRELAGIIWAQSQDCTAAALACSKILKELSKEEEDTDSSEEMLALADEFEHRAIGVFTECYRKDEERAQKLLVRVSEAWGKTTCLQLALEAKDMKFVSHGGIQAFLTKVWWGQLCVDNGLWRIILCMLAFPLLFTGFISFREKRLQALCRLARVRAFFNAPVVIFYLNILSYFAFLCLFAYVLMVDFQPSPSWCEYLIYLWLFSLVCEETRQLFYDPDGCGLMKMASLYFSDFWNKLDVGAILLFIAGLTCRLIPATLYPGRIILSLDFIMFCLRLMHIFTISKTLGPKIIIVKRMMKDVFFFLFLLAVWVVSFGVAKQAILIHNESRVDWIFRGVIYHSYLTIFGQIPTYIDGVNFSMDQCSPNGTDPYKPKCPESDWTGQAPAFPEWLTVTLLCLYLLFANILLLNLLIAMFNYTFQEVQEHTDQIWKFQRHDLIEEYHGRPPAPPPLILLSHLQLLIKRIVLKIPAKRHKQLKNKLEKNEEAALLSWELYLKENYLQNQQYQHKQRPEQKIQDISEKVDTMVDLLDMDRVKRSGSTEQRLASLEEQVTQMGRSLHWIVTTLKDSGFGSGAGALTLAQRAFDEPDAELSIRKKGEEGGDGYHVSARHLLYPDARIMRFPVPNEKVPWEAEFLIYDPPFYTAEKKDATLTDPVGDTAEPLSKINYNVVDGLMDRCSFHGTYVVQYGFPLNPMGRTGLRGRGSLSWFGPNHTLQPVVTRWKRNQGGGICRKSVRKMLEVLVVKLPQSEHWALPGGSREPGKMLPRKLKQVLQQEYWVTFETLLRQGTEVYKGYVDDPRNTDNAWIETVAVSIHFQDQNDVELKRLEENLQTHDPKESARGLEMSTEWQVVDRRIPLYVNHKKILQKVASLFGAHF
Outline: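 Whole-cell TRPM2 currents in INS-1 cells at 21–25 °C. Pipette was Cs-glutamate with ADPR and no Ca2+ chelator. Compound (10 nM–2 μM) in external Ringer's, recorded within the first 60 min of incubation. Ramps ran −100 to +100 mV, 50 ms, 0.5 Hz. Current at −80 mV and 50 s was normalized to control, and IC50 came from a dose–response fit.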

[19] = molecular target: T1, Transient receptor potential cation channel subfamily M member 2; experiment: Inhibition of human FLAG-tagged TRPM2 expressed in HEK293 cells assessed as reduction in ADPR-induced intracellular calcium flux at 2 uM treated for 6 hrs followed by compound washout measured within 5 mins by whole cell patch clamp electrophysiology method; format: cell-based
[20] = molecular target: Transient receptor potential cation channel subfamily V member 1 (Rattus norvegicus) (UniProt O35433); experiment: Inhibition of TRPV1 in rat INS-1 cells assessed as reduction in intracellular calcium flux at 500 nM measured within 60 mins by whole cell patch clamp method; format: cell-based
Sequence of Transient receptor potential cation channel subfamily V member 1 (Rattus norvegicus) (O35433 whole entry): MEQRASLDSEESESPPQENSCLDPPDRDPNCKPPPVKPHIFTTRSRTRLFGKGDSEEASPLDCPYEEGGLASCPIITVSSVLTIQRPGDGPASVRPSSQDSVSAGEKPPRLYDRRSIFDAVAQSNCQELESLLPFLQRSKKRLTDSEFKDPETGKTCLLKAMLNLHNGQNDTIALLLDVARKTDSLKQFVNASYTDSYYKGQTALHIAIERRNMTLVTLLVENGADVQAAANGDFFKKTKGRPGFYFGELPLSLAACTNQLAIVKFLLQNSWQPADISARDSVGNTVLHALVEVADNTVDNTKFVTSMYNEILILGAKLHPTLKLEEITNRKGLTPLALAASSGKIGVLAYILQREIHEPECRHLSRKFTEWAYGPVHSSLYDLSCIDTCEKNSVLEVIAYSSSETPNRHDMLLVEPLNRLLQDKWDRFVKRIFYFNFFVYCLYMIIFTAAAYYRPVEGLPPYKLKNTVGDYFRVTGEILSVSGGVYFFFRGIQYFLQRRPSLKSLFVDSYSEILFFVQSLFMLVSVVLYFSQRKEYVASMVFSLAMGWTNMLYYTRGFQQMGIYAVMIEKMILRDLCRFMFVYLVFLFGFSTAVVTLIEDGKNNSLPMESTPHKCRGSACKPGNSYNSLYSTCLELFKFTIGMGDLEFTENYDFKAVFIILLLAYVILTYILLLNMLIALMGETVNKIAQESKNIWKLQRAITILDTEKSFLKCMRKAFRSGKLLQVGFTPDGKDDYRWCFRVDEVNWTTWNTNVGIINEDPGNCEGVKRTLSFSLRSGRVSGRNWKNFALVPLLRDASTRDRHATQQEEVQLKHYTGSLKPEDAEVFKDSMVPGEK
Outline: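 Endogenous TRPV1-like currents in INS-1 cells, preincubated in external solution and recorded within 60 min. Pipette was Cs-glutamate with Ca2+ unbuffered. Current was activated by 10 μM capsaicin in the bath. Ramps ran −100 to +100 mV, 50 ms, 0.5 Hz.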

INS1 [21] = experiment: Cytotoxicity against rat INS-1 cells assessed as cell rounding; format: cell-based
Outline: (§5)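 INS-1 cells (RPMI, 10% FBS, 37 °C, 5% CO2) kept under continual scalaradial exposure in standard external solution during whole-cell patching. Cells were scored by eye for rounding, granule formation and blebbing over at least 1 h.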

[22] = molecular target: T1, Transient receptor potential cation channel subfamily M member 2; experiment: Inhibition of human FLAG-tagged TRPM2 expressed in HEK293 cells assessed as reduction in ADPR-induced intracellular calcium flux at 2 uM by whole cell patch clamp electrophysiology method; format: cell-based; conditions: TDE = time-dependent effect
INS1 [23] = experiment: Cytotoxicity against rat INS-1 cells at 500 nM measured for 1 hr; format: cell-based; conditions: ins1, 1 h, 0.5 µM; outline: as §5
INS1 [24] = experiment: Cytotoxicity against rat INS-1 cells assessed as cell blebbing; format: cell-based; outline: as §5
INS1 [25] = experiment: Cytotoxicity against rat INS-1 cells assessed as granule formation; format: cell-based; outline: as §5
[26] = molecular target: ORAI1/STIM1 (Homo sapiens) (UniProt Q96D31+Q13586); experiment: Inhibition of EGFP-tagged Orai1/STIM1 (unknown origin) expressed in HEK293 cells assessed as reduction in BAPTA-induced calcium release activated calcium channel currents at 2 uM after 30 to 60 mins by whole cell patch clamp method; format: cell-based
Outline: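 HEK293 cells stably expressing STIM1 and transiently transfected with CRACM1 (Orai1)-IRES-EGFP, recorded 24–48 h after transfection and picked by EGFP. Cells were exposed for 30–60 min. External solution held 10 mM CaCl2 (NaCl/TEA-based, pH 7.2). Pipette was Cs-glutamate with 20 mM Cs-BAPTA and 20 μM IP3. Ramps ran −150 to +150 mV over 50 ms at 0.5 Hz, read at −80 mV.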

[27] = molecular target: Transient receptor potential cation channel subfamily M member 4 (Homo sapiens) (UniProt Q8TD43); experiment: Inhibition of TRPM4 in human Jurkat T cells assessed as reduction in intracellular calcium flux at 500 nM within 60 mins by whole cell patch clamp electrophysiology method; format: cell-based
Sequence of Transient receptor potential cation channel subfamily M member 4 (Homo sapiens) (Q8TD43 whole entry): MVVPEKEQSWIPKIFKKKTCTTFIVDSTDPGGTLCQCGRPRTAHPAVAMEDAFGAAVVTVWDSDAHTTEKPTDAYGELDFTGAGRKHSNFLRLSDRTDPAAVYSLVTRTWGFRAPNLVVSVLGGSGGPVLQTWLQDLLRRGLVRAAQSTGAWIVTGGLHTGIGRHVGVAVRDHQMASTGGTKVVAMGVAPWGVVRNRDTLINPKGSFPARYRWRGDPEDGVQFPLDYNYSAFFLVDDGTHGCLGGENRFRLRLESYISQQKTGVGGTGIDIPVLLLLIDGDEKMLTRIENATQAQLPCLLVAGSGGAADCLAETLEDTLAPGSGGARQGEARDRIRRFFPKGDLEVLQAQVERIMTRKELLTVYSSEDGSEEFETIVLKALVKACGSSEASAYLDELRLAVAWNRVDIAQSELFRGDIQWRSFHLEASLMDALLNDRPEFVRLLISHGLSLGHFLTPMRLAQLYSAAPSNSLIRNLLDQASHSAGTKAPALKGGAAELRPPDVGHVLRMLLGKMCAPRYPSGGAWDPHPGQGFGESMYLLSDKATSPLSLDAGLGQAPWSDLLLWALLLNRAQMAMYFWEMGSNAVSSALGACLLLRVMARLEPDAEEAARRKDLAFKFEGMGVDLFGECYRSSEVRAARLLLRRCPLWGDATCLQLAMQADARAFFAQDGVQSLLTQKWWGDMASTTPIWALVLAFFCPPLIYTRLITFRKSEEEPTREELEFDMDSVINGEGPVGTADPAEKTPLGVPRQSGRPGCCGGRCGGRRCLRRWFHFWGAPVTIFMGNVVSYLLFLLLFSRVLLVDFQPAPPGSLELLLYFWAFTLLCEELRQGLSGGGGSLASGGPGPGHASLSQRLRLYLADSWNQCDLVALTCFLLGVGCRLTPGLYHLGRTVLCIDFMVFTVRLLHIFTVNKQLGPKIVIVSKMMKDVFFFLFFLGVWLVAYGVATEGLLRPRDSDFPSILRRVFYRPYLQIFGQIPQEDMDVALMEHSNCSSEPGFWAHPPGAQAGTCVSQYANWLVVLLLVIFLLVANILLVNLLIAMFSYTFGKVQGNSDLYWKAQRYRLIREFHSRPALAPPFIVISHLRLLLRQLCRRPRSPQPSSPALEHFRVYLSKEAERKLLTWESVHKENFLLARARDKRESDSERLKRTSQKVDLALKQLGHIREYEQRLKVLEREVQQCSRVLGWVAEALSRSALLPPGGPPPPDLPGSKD
Outline: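 Endogenous TRPM4-like currents in Jurkat T cells, preincubated in standard external solution and recorded within 60 min. Pipette was Cs-glutamate with intracellular Ca2+ clamped to 2 μM. Ramps ran −100 to +100 mV over 50 ms at 0.5 Hz, and current was normalized and plotted against time.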

HEK293 [28] = experiment: Cytotoxicity against HEK293 cells assessed as effect on cell viability at 200 nM; format: cell-based; conditions: human, hek293, 0.2 µM
Outline: (§6)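 Tetracycline-induced human TRPM2-HEK293 cells preincubated 60 min with compound in serum-containing medium, then moved to standard external Ringer's with compound still present for whole-cell recording ([…] internal). Cells scored by eye for rounding, granule formation and blebbing.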

HEK293 [29] = experiment: Cytotoxicity against HEK293 cells assessed as cell blebbing at 200 nM; format: cell-based; conditions: human, hek293, 0.2 µM; outline: as §6
[30] = molecular target: T1, Transient receptor potential cation channel subfamily M member 2; experiment: Inhibition of human FLAG-tagged TRPM2 expressed in HEK293 cells assessed as reduction in ADPR-induced intracellular […] at 20 to 200 nM measured after 60 mins by whole cell patch clamp electrophysiology method; format: cell-based; outline: as §3
HEK293 [31] = experiment: Cytotoxicity against HEK293 cells assessed as granule formation at 200 nM; format: cell-based; conditions: human, hek293, 0.2 µM; outline: as §6
HEK293 [32] = experiment: Cytotoxicity against HEK293 cells assessed as cell rounding at 200 nM; format: cell-based; conditions: human, hek293, 0.2 µM; outline: as §6

O=C(O)CC[C@@H](Cc1ccc(OCc2ccccc2)cc1)NC(=O)CCCCCCc1ccccc1
Activity (HEK293 [1]): Toxic
inhibition [2]: inactive

O=C1NCCc2c(OCCCCN3CCCCC3)cccc21
inhibition [3]: inactive
IC50 [4]: 600 nM

CCCCCc1ccc(/C=C/C(=O)Nc2ccccc2C(=O)O)cc1
IC50 [5]: 4.5 µM

O=c1[nH]c2ccccc2n1C1CCN(Cc2ccc(-c3nc4cc5[nH]cnc5cc4nc3-c3ccccc3)cc2)CC1
inhibition [6]: inactive
Activity (HEK293 [7]): Toxic
Activity (HEK293 [8]): Toxic
Activity (HEK293 [9]): Toxic
Activity (HEK293 [10]): Toxic

CN(C)CC(=O)Nc1ccc2[nH]c(=O)c3ccccc3c2c1
inhibition [11]: inactive
IC50 [4]: 25 nM

CCCCCCCCCCCCCCCCOCC(COCC)OP(=O)([O-])OC.[Li+] (stereo not given)
inhibition [12]: inactive
Activity (HEK293 [13]): Toxic

CC(=O)O[C@H]1C[C@@H]2[C@@]3(C)CCCC(C)(C)[C@@H]3CC[C@@]2(C)[C@@H]2CC=C(C=O)[C@H](C=O)[C@@]12C [SCALARADIAL]
IC50 (Phospholipase A2): 70 nM
IC50 [14]: 760 nM
IC50 [15]: 210 nM
inhibition [15]: Dose-dependent effect
inhibition [16]: Tde
IC50 [17]: 5.4 µM
IC50 [18]: 330 nM
inhibition [19]: inactive
inhibition [20]: inactive
Activity (INS1 [21]): Toxic
inhibition [22]: Tde
Activity (INS1 [23]): Non-Toxic
Activity (INS1 [24]): Toxic
Activity (INS1 [25]): Toxic
inhibition [26]: inactive
inhibition [27]: inactive

COC[C@H]1OC(=O)c2coc3c2[C@@]1(C)C1=C(C3=O)[C@@H]2CCC(=O)[C@@]2(C)C[C@H]1OC(C)=O [WORTMANNIN]
Activity (HEK293 [28]): Toxic
Activity (HEK293 [29]): Toxic
inhibition [30]: inactive
Activity (HEK293 [31]): Toxic
Activity (HEK293 [32]): Toxic

Reference: ChEMBL document CHEMBL4130479, “Scalaradial Is a Potent Inhibitor of Transient Receptor Potential Melastatin 2 (TRPM2) Ion Channels” (J Nat Prod, 2017)
